Test results published in ChEMBL document CHEMBL1833856, “Discovery and kinetic evaluation of 6-substituted 4-benzylthio-1,3,5-triazin-2(1H)-ones as inhibitors of cathepsin B” (Eur J Med Chem, 2011).

Columns and labels:
[1] = target: T1, Cathepsin B (Homo sapiens, UniProt P07858); test: Reversible inhibition of human recombinant cathepsin B assessed as formation of fluorescent degradation product AMC using Z-Arg-Arg-AMC as substrate by Michaelis-Menten method
In short: (§1)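 Recombinant human catB (133 pM) preactivated 5 min at 37 °C in 100 mM phosphate pH 6.0, 0.1% PEG 8000, 5 mM DTT, 1.5 mM EDTA, 5% DMSO. Initial hydrolysis rates taken across Z-Arg-Arg-AMC (60, 180, 360 µM, as added) and inhibitor (0–70 µM, as added). AMC read ex 380/em 460 nm at 37 °C. Duplicates, two independent runs. β fitted for ES-complex binding.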

[2] = target: T1, Cathepsin B; test: Partial mixed-type inhibition of human recombinant cathepsin B assessed as formation of fluorescent degradation product AMC using Z-Arg-Arg-AMC as substrate by Michaelis-Menten method; in short: as §1
[3] = target: T1, Cathepsin B; test: Inhibition of human recombinant cathepsin B assessed as factor by which the product formation changes when the inhibitor binds to the enzyme-substrate complex using Z-Arg-Arg-AMC as substrate by fluorescence microplate assay; in short: as §1
[4] = target: Procathepsin L (Homo sapiens) (UniProt P07711); test: Inhibition of human recombinant cathepsin L expressed in Escherichia coli assessed as formation of fluorescent degradation product AMC using Z-Phe-Arg-AMC as substrate at 50 uM by fluorescence microplate assay
[5] = target: T2, Pro-cathepsin H (Homo sapiens) (UniProt P09668); test: Inhibition of native cathepsin H isolated from human liver assessed as formation of fluorescent degradation product AMC using Arg-AMC as substrate at 50 uM by fluorescence microplate assay
T2 sequence (whole entry): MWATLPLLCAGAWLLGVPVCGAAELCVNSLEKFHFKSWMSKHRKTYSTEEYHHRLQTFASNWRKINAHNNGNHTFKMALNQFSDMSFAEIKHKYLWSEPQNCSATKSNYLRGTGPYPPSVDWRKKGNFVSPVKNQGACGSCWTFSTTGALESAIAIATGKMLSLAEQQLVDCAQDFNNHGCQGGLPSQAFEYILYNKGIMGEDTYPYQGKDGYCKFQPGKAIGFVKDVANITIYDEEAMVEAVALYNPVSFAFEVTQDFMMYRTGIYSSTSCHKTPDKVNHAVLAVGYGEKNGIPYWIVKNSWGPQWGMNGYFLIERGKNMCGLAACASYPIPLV

[6] = target: T1, Cathepsin B; test: Mixed-type inhibition of human recombinant cathepsin B assessed as formation of fluorescent degradation product AMC using Z-Arg-Arg-AMC as substrate by Michaelis-Menten method; in short: as §1
[7] = target: T1, Cathepsin B; test: Inhibition of human recombinant cathepsin B assessed as formation of fluorescent degradation product AMC using Z-Arg-Arg-AMC as substrate at 50 uM by fluorescence microplate assay

Chain of Procathepsin L (Homo sapiens) (P07711 114-333 limits assumed): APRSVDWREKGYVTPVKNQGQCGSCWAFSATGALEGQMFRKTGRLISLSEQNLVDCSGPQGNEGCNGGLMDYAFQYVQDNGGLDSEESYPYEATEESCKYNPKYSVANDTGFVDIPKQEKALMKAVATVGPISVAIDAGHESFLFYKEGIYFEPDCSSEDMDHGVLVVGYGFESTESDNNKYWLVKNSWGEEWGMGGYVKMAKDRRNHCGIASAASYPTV

A Ki [1] of 11.9 µM, a Ki [2] of 6 µM and a fold change (FC) [3] of 0.24 were found for `O=c1nc(SCc2ccccc2)nc(SCc2ccccc2[N+](=O)[O-])[nH]1` in this work.
A Ki [1] of 4.4 µM, a Ki [2] of 2.5 µM and a fold change (FC) [3] of 0.25 were found for `O=c1nc(SCc2ccccc2)nc(SCc2ccc(Cl)cc2)[nH]1` in this work. The inhibition [4] was 85.2% and the inhibition [5] was 6.91%.
A Ki [1] of 211 µM, a fold change (FC) [3] of 0 and an inhibition [4] of 42% were found for `O=c1nc(SCc2ccccc2)nc(SCC2CC2)[nH]1` in this work. It also gave a Ki [6] of 28.3 µM and an inhibition [5] of 10%.
An inhibition [7] of 9.02%, an inhibition [4] of 6.37% and an inhibition [5] of 6.58% were found for `Cc1ccc(-c2nc(S)[nH]c(=O)n2)cc1` in this work.
An inhibition [7] of -9.7%, an inhibition [4] of -0.33% and an inhibition [5] of -2.17% were found for `COc1ccc(CCNc2nc(Cl)nc(Cl)n2)cc1OC` in this work.
An inhibition [7] of -3.56%, an inhibition [4] of 11.6% and an inhibition [5] of 0.61% were found for `CN(CCO)c1nc(Cl)nc(Nc2ccccc2CCO)n1` in this work.
A Ki [1] of 259 µM and a Ki [6] of 49.4 µM were found for `CCCSc1nc(SCc2ccccc2)[nH]c(=O)n1` in this work.
A Ki [1] of 7.2 µM, a Ki [2] of 3.6 µM and a fold change (FC) [3] of 0.23 were found for `O=c1nc(SCc2ccccc2)nc(SCc2ccccc2Cl)[nH]1` in this work.
An inhibition [7] of -0.92%, an inhibition [4] of 8.76% and an inhibition [5] of -4.23% were found for `COC(=O)c1ccccc1Nc1nc(Cl)nc(Cl)n1` in this work.
A Ki [1] of 23 µM, a fold change (FC) [3] of 0 and an inhibition [4] of 9.96% were found for `O=c1nc(SCc2ccccc2)nc(SCC2CCCC2)[nH]1` in this work. For the same compound, the Ki [6] was 8.95 µM and the inhibition [5] was 10.6%.
An inhibition [7] of 6.34%, an inhibition [4] of -3.14% and an inhibition [5] of 2.63% were found for `COc1nc(Nc2ccccc2C(=O)O)nc(OC)n1` in this work.
A Ki [1] of 11.3 µM, a Ki [2] of 3.3 µM and a fold change (FC) [3] of 0.15 were found for `O=c1nc(SCc2ccccc2)nc(SCc2cccc([N+](=O)[O-])c2)[nH]1` in this work. For the same compound, the inhibition [4] was 81.2% and the inhibition [5] was 3.92%.
A Ki [1] of 5.4 µM, a Ki [2] of 4.5 µM and a fold change (FC) [3] of 0.28 were found for `O=c1nc(SCc2ccccc2)nc(SCc2cccc(Cl)c2)[nH]1` in this work.
A Ki [1] of 46.7 µM, a Ki [2] of 9.1 µM and a fold change (FC) [3] of 0.02 were found for `N#Cc1cccc(CSc2nc(SCc3ccccc3)nc(=O)[nH]2)c1` in this work.
A Ki [1] of 208 µM, a fold change (FC) [3] of 0 and an inhibition [4] of -5.28% were found for `N#CCSc1nc(SCc2ccccc2)nc(=O)[nH]1` in this work. The Ki [6] was 51.6 µM and the inhibition [5] was 4.94%.
A Ki [1] of 10.2 µM, a Ki [2] of 7.4 µM and a fold change (FC) [3] of 0.22 were found for `O=c1nc(SCc2ccccc2)nc(SCc2cccc(F)c2)[nH]1` in this work. The inhibition [4] was 7.68% and the inhibition [5] was 4.18%.
An inhibition [7] of 2.35% and an inhibition [4] of 15.8% were found for `COc1nc(OC)nc(Sc2ccccc2C(=O)O)n1` in this work.
A Ki [1] of 10 µM, a Ki [2] of 4 µM and a fold change (FC) [3] of 0.17 were found for `O=c1nc(SCc2ccccc2)nc(SCc2ccc([N+](=O)[O-])cc2)[nH]1` in this work.
A Ki [1] of 560 µM, a fold change (FC) [3] of 0 and an inhibition [4] of -2.36% were found for `O=C(O)CSc1nc(SCc2ccccc2)nc(=O)[nH]1` in this work. It also gave a Ki [6] of 351 µM and an inhibition [5] of 6.89%.
An inhibition [7] of 2.5%, an inhibition [4] of 3.79% and an inhibition [5] of 9.63% were found for `O=c1nc(SCc2ccccc2)nc(S)[nH]1` in this work.
A fold change (FC) [3] of 0, an inhibition [4] of -8.66% and an inhibition [5] of -4.82% were found for `CCCSc1nc(SCc2ccccc2)nc(=O)[nH]1` in this work.
An inhibition [7] of -5.48% and an inhibition [5] of 0.34% were found for `COc1nc(N[C@H](CCC(=O)O)C(=O)O)nc(OC)n1` in this work.
A Ki [1] of 13 µM, a Ki [2] of 21.9 µM and a fold change (FC) [3] of 0.42 were found for `COc1cccc(CSc2nc(SCc3ccccc3)nc(=O)[nH]2)c1` in this work.
A Ki [1] of 16.6 µM, a Ki [2] of 13.8 µM and a fold change (FC) [3] of 0.33 were found for `O=c1nc(SCc2ccccc2)nc(SCc2ccc(F)cc2)[nH]1` in this work.
An inhibition [7] of -1.7% and an inhibition [4] of -5.15% were found for `C[C@@H](NC(=O)c1ccccc1Nc1nc(Cl)nc(Cl)n1)C(=O)O` in this work.
A Ki [1] of 221 µM, a fold change (FC) [3] of 0 and a Ki [6] of 97.1 µM were found for `CCSc1nc(SCc2ccccc2)nc(=O)[nH]1` in this work. It also gave an inhibition [5] of -4.06%.
A Ki [1] of 9.5 µM, a Ki [2] of 9 µM and a fold change (FC) [3] of 0.36 were found for `O=c1nc(SCc2ccccc2)nc(SCc2ccccc2F)[nH]1` in this work.
An inhibition [7] of 3.99%, an inhibition [4] of 0.48% and an inhibition [5] of 6.37% were found for `COc1ccc(CNc2nc(Cl)nc(Cl)n2)cc1` in this work.
A Ki [1] of 34.1 µM, a fold change (FC) [3] of 0 and an inhibition [4] of 37.4% were found for `O=c1nc(SCc2ccccc2)nc(SCC2CCC2)[nH]1` in this work. The Ki [6] was 10.1 µM and the inhibition [5] was 1.57%.
An inhibition [7] of 2.3% and an inhibition [5] of -1.7% were found for `O=C(O)c1ccccc1Sc1nc(Cl)nc(Cl)n1` in this work.
An inhibition [7] of -3.22%, an inhibition [4] of -1.89% and an inhibition [5] of 4.86% were found for `O=c1nc(-c2ccccc2)nc(S)[nH]1` in this work.
A Ki [1] of 70.6 µM, a fold change (FC) [3] of 0 and an inhibition [4] of 9.33% were found for `CCCCSc1nc(SCc2ccccc2)nc(=O)[nH]1` in this work. For the same compound, the Ki [6] was 14.8 µM and the inhibition [5] was -1.81%.
An inhibition [7] of 1.68%, an inhibition [4] of -6.12% and an inhibition [5] of 3.02% were found for `CC(C)OC(=O)[C@H](C)NC(=O)c1ccc(Nc2nc(Cl)nc(Cl)n2)cc1` in this work.
An inhibition [7] of 0.92%, an inhibition [4] of 9.95% and an inhibition [5] of 7.12% were found for `COc1ccc(CNc2nc(Cl)nc(N(C)CCO)n2)cc1` in this work.
An inhibition [7] of -0.33%, an inhibition [4] of -9.64% and an inhibition [5] of -5.34% were found for `COC(=O)c1ccccc1Oc1nc(OC)nc(OC)n1` in this work.
A Ki [1] of 40.7 µM, a Ki [2] of 10.5 µM and a fold change (FC) [3] of 0.04 were found for `N#Cc1ccccc1CSc1nc(SCc2ccccc2)nc(=O)[nH]1` in this work.
A Ki [1] of 11.1 µM, a Ki [2] of 10.3 µM and a fold change (FC) [3] of 0.2 were found for `COc1ccc(CSc2nc(SCc3ccccc3)nc(=O)[nH]2)cc1` in this work.
A Ki [1] of 24.3 µM, a Ki [2] of 10.8 µM and a fold change (FC) [3] of 0.07 were found for `N#Cc1ccc(CSc2nc(SCc3ccccc3)nc(=O)[nH]2)cc1` in this work. It also gave an inhibition [4] of 44.9% and an inhibition [5] of 1.55%.
A Ki [1] of 15.6 µM, a Ki [2] of 4.4 µM and a fold change (FC) [3] of 0.22 were found for `COc1ccccc1CSc1nc(SCc2ccccc2)nc(=O)[nH]1` in this work. It also gave an inhibition [7] of 79.6%, an inhibition [4] of 61.3% and an inhibition [5] of 1.06%.
An inhibition [7] of 4.71%, an inhibition [4] of 7.7% and an inhibition [5] of 7.97% were found for `O=c1nc(-c2cccc([N+](=O)[O-])c2)nc(S)[nH]1` in this work.
An inhibition [7] of -7.27%, an inhibition [4] of 4.36% and an inhibition [5] of -4.16% were found for `CC(C)(C)c1ccccc1Nc1nc(Cl)nc(Cl)n1` in this work.
An inhibition [7] of -3.44%, an inhibition [4] of -1.59% and an inhibition [5] of -2.26% were found for `CCc1ccccc1Nc1nc(Cl)nc(Cl)n1` in this work.
An inhibition [7] of 3.18%, an inhibition [4] of -4.25% and an inhibition [5] of 1.34% were found for `COc1nc(OC)nc(Sc2ccccc2C(=O)N[C@@H](C)C(=O)OCc2ccccc2)n1` in this work.
An inhibition [7] of -4.76% and an inhibition [5] of -8.72% were found for `OCCc1ccccc1Nc1nc(Cl)nc(N2CCOCC2)n1` in this work.
A Ki [1] of 23 µM, a Ki [2] of 9.7 µM and a fold change (FC) [3] of 0.07 were found for `N#Cc1ccc(CSc2nc(SCc3ccccc3)nc(=O)[nH]2)c(F)c1` in this work.
An inhibition [7] of -1.59%, an inhibition [4] of 0.59% and an inhibition [5] of 4.52% were found for `Clc1nc(Cl)nc(Nc2ccccc2Br)n1` in this work.
An inhibition [7] of -3.38% was found for `OCCc1ccccc1Nc1nc(Cl)nc(Cl)n1` in this work.
A Ki [1] of 11.9 µM, a Ki [2] of 3.3 µM and a fold change (FC) [3] of 0.12 were found for `O=c1nc(SCc2ccccc2)nc(SCC2CCCCC2)[nH]1` in this work. The inhibition [4] was 76.2% and the inhibition [5] was 10.2%.
